Values belong to the compound of their own block, whether it stands above or below them. Activity calls are given as the source filed them. The rule behind the calls is not given here.
Tests used:
dsDNA [1] = experiment: Binding affinity to 5'-ACTTATTCCATATAGA-3'/3'-TGAATAAGGTATATCT-5' dsDNA (unknown origin) assessed as change in melting temperature at 2.5 uM by spectrophotometric method; assay type: nucleic-acid assay
dsDNA [2] = experiment: Binding affinity to 5'-ACTTATCCACTATAGA-3'/3'-TGAATAGGTGATATCT-5' dsDNA (unknown origin) assessed as change in melting temperature at 2.5 uM by spectrophotometric method; assay type: nucleic-acid assay
[3] = biological target: Histone acetyltransferase p300 (Homo sapiens, UniProt Q09472); experiment: Inhibition of p300 (unknown origin) using H3 peptide and acetyl-coA as substrate by fluorometric assay
Procedure, shortened: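 Fluorometric HAT kit assay with recombinant p300 core domain as enzyme and acetyl-CoA plus H3 histone peptide as substrates. Effectors were tested at 1 and 5 μM. HeLa nuclear extract served as positive control, and 0.5% DMSO was set as 100% activity.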

A549 [4] = experiment: Antiproliferative activity against human A549 cells at 0.1 to 10 uM after 96 hrs by WST8 assay; assay type: functional, cell-based
Procedure, shortened: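 Cells seeded at 5×10^3 per well and grown 24 h at 37°C, 5% CO2. A549 medium was DMEM with 10% FBS and 2 mM L-glutamine. SW620 medium had 10% FBS and 1% penicillin/streptomycin. Medium was then replaced with conjugate at 0.1, 1, 5 or 10 μM for 96 h. WST-8 reagent was added and absorbance read at 450 nm. Results are mean ± SD.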

[5] = biological target: Cellular tumor antigen p53 (Homo sapiens) (UniProt P04637); experiment: Activation of p53 in human A549 cells assessed as upregulation of SPATA18 gene expression at 2 uM after 48 hrs by microarray analysis relative to control; assay type: cell-based
Procedure, shortened: (§1)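 A549 cells plated at 2×10^5 cells/well, treated 48 h at 2 μM, with DMSO vehicle as control. Whole-genome transcriptional profiling followed the manufacturer's protocol. Total RNA integrity was checked by Bioanalyzer before arraying.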

[6] = biological target: Cellular tumor antigen p53 (Homo sapiens) (UniProt P04637); experiment: Activation of p53 in human A549 cells assessed as upregulation of EDA2R gene expression at 2 uM after 48 hrs by microarray analysis relative to control; assay type: cell-based; procedure, shortened: as §1
A549 [7] = experiment: Upregulation of ABCA12 gene expression in human A549 cells at 2 uM after 48 hrs by microarray analysis relative to control; assay type: functional; procedure, shortened: as §1
[8] = biological target: Cellular tumor antigen p53 (Homo sapiens) (UniProt P04637); experiment: Activation of p53 in human A549 cells assessed as upregulation of BTG2 gene expression at 2 uM after 48 hrs by microarray analysis relative to control; assay type: cell-based; procedure, shortened: as §1
A549 [9] = experiment: Upregulation of MIR3189 gene expression in human A549 cells at 2 uM after 48 hrs by microarray analysis relative to control; assay type: functional; procedure, shortened: as §1
A549 [10] = experiment: Upregulation of CDKN1A gene expression in human A549 cells at 2 uM after 48 hrs by microarray analysis relative to control; assay type: functional; procedure, shortened: as §1
A549 [11] = experiment: Upregulation of SULF2 gene expression in human A549 cells at 2 uM after 48 hrs by microarray analysis relative to control; assay type: functional; procedure, shortened: as §1
A549 [12] = experiment: Upregulation of WDR63 gene expression in human A549 cells at 2 uM after 48 hrs by microarray analysis relative to control; assay type: functional; procedure, shortened: as §1
[13] = biological target: Cellular tumor antigen p53 (Homo sapiens) (UniProt P04637); experiment: Activation of p53 in human A549 cells assessed as upregulation of FDXR gene expression at 2 uM after 48 hrs by microarray analysis relative to control; assay type: cell-based; procedure, shortened: as §1
[14] = biological target: Cellular tumor antigen p53 (Homo sapiens) (UniProt P04637); experiment: Activation of p53 in human A549 cells assessed as upregulation of MDM2 gene expression at 2 uM after 48 hrs by microarray analysis relative to control; assay type: cell-based; procedure, shortened: as §1
A549 [15] = experiment: Upregulation of UIMC1 gene expression in human A549 cells at 2 uM after 48 hrs by microarray analysis relative to control; assay type: functional; procedure, shortened: as §1
A549 [16] = experiment: Upregulation of MIR4713 gene expression in human A549 cells at 2 uM after 48 hrs by microarray analysis relative to control; assay type: functional; procedure, shortened: as §1
[17] = biological target: Cellular tumor antigen p53 (Homo sapiens) (UniProt P04637); experiment: Activation of p53 in human A549 cells assessed as upregulation of SESN1 gene expression at 2 uM after 48 hrs by microarray analysis relative to control; assay type: cell-based; procedure, shortened: as §1
A549 [18] = experiment: Upregulation of SCARNA7 gene expression in human A549 cells at 2 uM after 48 hrs by microarray analysis relative to control; assay type: functional; procedure, shortened: as §1
A549 [19] = experiment: Upregulation of MIR3685 gene expression in human A549 cells at 2 uM after 48 hrs by microarray analysis relative to control; assay type: functional; procedure, shortened: as §1
[20] = biological target: Cellular tumor antigen p53 (Homo sapiens) (UniProt P04637); experiment: Activation of p53 in human A549 cells assessed as upregulation of CYFIP2 gene expression at 2 uM after 48 hrs by microarray analysis relative to control; assay type: cell-based; procedure, shortened: as §1
A549 [21] = experiment: Upregulation of POLH gene expression in human A549 cells at 2 uM after 48 hrs by microarray analysis relative to control; assay type: functional; procedure, shortened: as §1
[22] = biological target: Cellular tumor antigen p53 (Homo sapiens) (UniProt P04637); experiment: Activation of p53 in human A549 cells assessed as upregulation of TP53INP1 gene expression at 2 uM after 48 hrs by microarray analysis relative to control; assay type: cell-based; procedure, shortened: as §1
[23] = biological target: Cellular tumor antigen p53 (Homo sapiens) (UniProt P04637); experiment: Activation of p53 in human A549 cells assessed as upregulation of CD70 gene expression at 2 uM after 48 hrs by microarray analysis relative to control; assay type: cell-based; procedure, shortened: as §1
[24] = biological target: Cellular tumor antigen p53 (Homo sapiens) (UniProt P04637); experiment: Activation of p53 in human A549 cells assessed as upregulation of FAS gene expression at 2 uM after 48 hrs by microarray analysis relative to control; assay type: cell-based; procedure, shortened: as §1
A549 [25] = experiment: Upregulation of GDF15 gene expression in human A549 cells at 2 uM after 48 hrs by microarray analysis relative to control; assay type: functional; procedure, shortened: as §1
A549 [26] = experiment: Upregulation of GAS6-AS1 gene expression in human A549 cells at 2 uM after 48 hrs by microarray analysis relative to control; assay type: functional; procedure, shortened: as §1
A549 [27] = experiment: Upregulation of ANKRD1 gene expression in human A549 cells at 2 uM after 48 hrs by microarray analysis relative to control; assay type: functional; procedure, shortened: as §1
[28] = biological target: Cellular tumor antigen p53 (Homo sapiens) (UniProt P04637); experiment: Activation of p53 in human A549 cells assessed as upregulation of DDB2 gene expression at 2 uM after 48 hrs by microarray analysis relative to control; assay type: cell-based; procedure, shortened: as §1
A549 [29] = experiment: Upregulation of NEFL gene expression in human A549 cells at 2 uM after 48 hrs by microarray analysis relative to control; assay type: functional; procedure, shortened: as §1
A549 [30] = experiment: Downregulation of SNORA9 gene expression in human A549 cells at 2 uM after 48 hrs by microarray analysis relative to control; assay type: functional; procedure, shortened: as §1
A549 [31] = experiment: Downregulation of ALDH1L2 gene expression in human A549 cells at 2 uM after 48 hrs by microarray analysis relative to control; assay type: functional; procedure, shortened: as §1
[32] = biological target: Cellular tumor antigen p53 (Homo sapiens) (UniProt P04637); experiment: Activation of p53 in human A549 cells assessed as downregulation of CARS gene expression at 2 uM after 48 hrs by microarray analysis relative to control; assay type: cell-based; procedure, shortened: as §1
A549 [33] = experiment: Downregulation of ASNS gene expression in human A549 cells at 2 uM after 48 hrs by microarray analysis relative to control; assay type: functional; procedure, shortened: as §1
A549 [34] = experiment: Downregulation of TAS2R30 gene expression in human A549 cells at 2 uM after 48 hrs by microarray analysis relative to control; assay type: functional; procedure, shortened: as §1
[35] = biological target: Cellular tumor antigen p53 (Homo sapiens) (UniProt P04637); experiment: Activation of p53 in human A549 cells assessed as downregulation of STC2 gene expression at 2 uM after 48 hrs by microarray analysis relative to control; assay type: cell-based; procedure, shortened: as §1
A549 [36] = experiment: Downregulation of ULBP1 gene expression in human A549 cells at 2 uM after 48 hrs by microarray analysis relative to control; assay type: functional; procedure, shortened: as §1
A549 [37] = experiment: Downregulation of GUSBP3 gene expression in human A549 cells at 2 uM after 48 hrs by microarray analysis relative to control; assay type: functional; procedure, shortened: as §1
[38] = biological target: Cellular tumor antigen p53 (Homo sapiens) (UniProt P04637); experiment: Activation of p53 in human A549 cells assessed as downregulation of CHAC1 gene expression at 2 uM after 48 hrs by microarray analysis relative to control; assay type: cell-based; procedure, shortened: as §1
A549 [39] = experiment: Induction of apoptosis in human A549 cells at 2 uM after 48 hrs by Annexin V-FITC/ethidium homodimer-3/Hoechst 33342 staining based fluorescence microscopic method; assay type: functional, cell-based
Procedure, shortened: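 A549 cells seeded in chamber slides at 2×10^4 cells/well and exposed to 2 μM for 48 h; vehicle control 0.1% DMSO. Cells were washed in binding buffer and stained with FITC-annexin V (apoptotic), ethidium homodimer III (necrotic) and Hoechst 33342 (all nuclei), then imaged by confocal fluorescence microscopy.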

A549 [40] = experiment: Anticlonogenic activity against human A549 cells after 10 days; assay type: functional, cell-based; conditions: A549, 240 h
NCI-H157 = experiment: Anticlonogenic activity against human NCI-H157 cells after 10 days; assay type: functional, cell-based; conditions: NCI-H157, 240 h
NCI-H460 = experiment: Anticlonogenic activity against human NCI-H460 cells after 10 days; assay type: functional, cell-based; conditions: NCI-H460, 240 h

Sequence of Histone acetyltransferase p300 (Q09472 whole entry, the tested form may be a part): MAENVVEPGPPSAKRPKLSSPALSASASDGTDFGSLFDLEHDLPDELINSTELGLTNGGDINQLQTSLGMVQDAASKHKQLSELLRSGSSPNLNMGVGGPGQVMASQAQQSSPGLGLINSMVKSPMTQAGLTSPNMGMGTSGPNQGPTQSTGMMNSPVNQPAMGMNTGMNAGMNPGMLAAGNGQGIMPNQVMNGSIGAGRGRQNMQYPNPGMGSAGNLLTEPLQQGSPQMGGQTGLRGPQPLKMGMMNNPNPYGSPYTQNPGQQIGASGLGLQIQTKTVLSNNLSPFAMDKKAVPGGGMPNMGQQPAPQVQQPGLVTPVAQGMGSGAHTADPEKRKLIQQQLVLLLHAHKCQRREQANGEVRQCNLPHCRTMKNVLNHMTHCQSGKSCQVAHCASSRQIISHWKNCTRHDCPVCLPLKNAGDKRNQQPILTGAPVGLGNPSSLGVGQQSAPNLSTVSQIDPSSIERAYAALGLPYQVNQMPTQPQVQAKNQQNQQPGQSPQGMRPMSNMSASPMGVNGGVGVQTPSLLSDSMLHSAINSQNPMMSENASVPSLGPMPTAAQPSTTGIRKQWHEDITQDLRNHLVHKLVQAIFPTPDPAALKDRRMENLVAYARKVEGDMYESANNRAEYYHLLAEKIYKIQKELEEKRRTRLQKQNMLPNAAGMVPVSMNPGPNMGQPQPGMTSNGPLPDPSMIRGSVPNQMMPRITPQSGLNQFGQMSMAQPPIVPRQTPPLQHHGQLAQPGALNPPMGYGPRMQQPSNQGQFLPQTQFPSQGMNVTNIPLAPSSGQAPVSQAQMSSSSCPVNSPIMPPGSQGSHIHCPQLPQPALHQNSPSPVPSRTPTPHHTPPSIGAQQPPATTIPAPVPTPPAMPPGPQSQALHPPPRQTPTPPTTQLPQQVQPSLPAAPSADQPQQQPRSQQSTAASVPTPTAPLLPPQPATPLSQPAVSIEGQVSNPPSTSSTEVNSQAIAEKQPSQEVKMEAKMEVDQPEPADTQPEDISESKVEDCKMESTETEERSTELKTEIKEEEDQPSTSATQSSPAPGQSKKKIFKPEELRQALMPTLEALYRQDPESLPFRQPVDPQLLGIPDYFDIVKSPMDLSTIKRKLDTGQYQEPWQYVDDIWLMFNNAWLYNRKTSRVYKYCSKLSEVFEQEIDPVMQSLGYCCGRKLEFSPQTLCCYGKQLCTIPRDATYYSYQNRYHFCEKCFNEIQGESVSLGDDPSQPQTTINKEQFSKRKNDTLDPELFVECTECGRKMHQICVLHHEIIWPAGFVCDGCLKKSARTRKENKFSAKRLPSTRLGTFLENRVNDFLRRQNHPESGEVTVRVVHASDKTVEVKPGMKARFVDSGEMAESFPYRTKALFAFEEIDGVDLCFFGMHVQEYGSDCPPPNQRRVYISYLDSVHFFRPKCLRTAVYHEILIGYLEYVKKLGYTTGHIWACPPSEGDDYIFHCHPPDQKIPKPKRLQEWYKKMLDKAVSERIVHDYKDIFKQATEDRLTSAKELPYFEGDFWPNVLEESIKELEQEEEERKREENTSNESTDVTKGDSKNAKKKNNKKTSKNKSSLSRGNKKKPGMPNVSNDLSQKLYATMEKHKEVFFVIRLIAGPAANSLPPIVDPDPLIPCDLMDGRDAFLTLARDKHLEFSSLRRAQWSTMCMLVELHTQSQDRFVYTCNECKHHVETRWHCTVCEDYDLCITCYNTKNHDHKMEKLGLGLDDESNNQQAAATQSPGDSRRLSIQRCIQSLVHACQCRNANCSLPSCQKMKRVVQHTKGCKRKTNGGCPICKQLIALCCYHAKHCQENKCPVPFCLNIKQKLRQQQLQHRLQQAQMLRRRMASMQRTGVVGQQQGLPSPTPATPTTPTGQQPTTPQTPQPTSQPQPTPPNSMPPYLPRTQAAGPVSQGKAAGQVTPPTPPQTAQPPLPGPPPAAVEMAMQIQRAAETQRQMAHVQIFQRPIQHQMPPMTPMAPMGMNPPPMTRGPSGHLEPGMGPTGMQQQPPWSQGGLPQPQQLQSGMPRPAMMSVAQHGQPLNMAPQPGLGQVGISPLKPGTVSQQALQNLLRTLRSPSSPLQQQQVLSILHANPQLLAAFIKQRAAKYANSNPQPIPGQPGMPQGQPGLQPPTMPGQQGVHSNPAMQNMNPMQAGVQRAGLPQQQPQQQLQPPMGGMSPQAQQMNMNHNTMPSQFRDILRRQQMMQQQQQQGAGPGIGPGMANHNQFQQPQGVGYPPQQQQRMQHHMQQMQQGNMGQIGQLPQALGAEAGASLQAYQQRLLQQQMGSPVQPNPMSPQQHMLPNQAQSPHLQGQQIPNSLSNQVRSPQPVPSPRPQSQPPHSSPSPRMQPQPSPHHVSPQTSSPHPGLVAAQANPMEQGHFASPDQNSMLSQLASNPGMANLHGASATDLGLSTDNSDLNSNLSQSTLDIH
Sequence of Cellular tumor antigen p53 (Homo sapiens) (P04637 whole entry, looked up): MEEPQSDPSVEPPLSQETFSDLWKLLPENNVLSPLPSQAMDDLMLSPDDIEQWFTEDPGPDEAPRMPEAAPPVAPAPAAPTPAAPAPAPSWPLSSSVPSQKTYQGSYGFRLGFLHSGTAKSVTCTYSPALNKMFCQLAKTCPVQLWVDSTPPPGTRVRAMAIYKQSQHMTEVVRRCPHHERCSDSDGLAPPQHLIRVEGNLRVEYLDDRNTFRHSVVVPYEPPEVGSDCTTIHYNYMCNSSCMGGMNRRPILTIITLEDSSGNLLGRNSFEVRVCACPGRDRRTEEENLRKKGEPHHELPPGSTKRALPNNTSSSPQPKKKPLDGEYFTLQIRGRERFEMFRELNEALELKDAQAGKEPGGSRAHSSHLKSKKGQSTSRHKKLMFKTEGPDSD

ΔTm (dsDNA [1]): 13.6 °C | ΔTm (dsDNA [2]): 20.9 °C | IC50 [3]: 3.9 to 4.2 µM | Activity [5]: inactive | Activity [6]: inactive | Activity [8]: inactive | Activity [13]: inactive | Activity [14]: inactive | Activity [17]: inactive | Activity [20]: inactive | Activity [22]: inactive | Activity [23]: inactive | Activity [24]: inactive | Activity [28]: inactive | Activity [32]: inactive | Activity [35]: inactive | Activity [38]: inactive
Structure (SMILES): CC1=NN(c2ccc(C(=O)NCCOCCOCC(=O)NCCC(=O)Nc3cn(C)c(C(=O)Nc4cc(C(=O)Nc5cn(C)c(C(=O)Nc6cn(C)c(C(=O)NCCCC(=O)Nc7cc(C(=O)Nc8cc(C(=O)Nc9cc(C(=O)Nc%10cc(C(=O)NCCCN(C)C)n(C)c%10)n(C)c9)n(C)c8)n(C)c7)n6)n5)n(C)c4)n3)cc2)C(=O)/C1=C/c1ccc(-c2cc(C)c(C)cc2[N+](=O)[O-])o1
Activity (A549 [4]): Active | Activity (A549 [7]): inactive | Activity (A549 [9]): inactive | Activity (A549 [10]): inactive | Activity (A549 [11]): inactive | Activity (A549 [12]): inactive | Activity (A549 [15]): inactive | Activity (A549 [16]): inactive | Activity (A549 [18]): inactive | Activity (A549 [19]): inactive | Activity (A549 [21]): inactive | Activity (A549 [25]): inactive | Activity (A549 [26]): inactive | Activity (A549 [27]): inactive | Activity (A549 [29]): inactive | Activity (A549 [30]): inactive | Activity (A549 [31]): inactive | Activity (A549 [33]): inactive | Activity (A549 [34]): inactive | Activity (A549 [36]): inactive | Activity (A549 [37]): inactive | Activity (A549 [39]): inactive

ΔTm (dsDNA [1]): 16.9 °C | ΔTm (dsDNA [2]): 11 °C | IC50 [3]: 3.9 to 4.2 µM
Structure (SMILES): CC1=NN(c2ccc(C(=O)NCCC(=O)NCCC(=O)Nc3cc(C(=O)Nc4cn(C)c(C(=O)Nc5cn(C)c(C(=O)Nc6cc(C(=O)NCCCC(=O)Nc7cc(C(=O)Nc8cc(C(=O)Nc9cc(C(=O)Nc%10cc(C(=O)NCCCN(C)C)n(C)c%10)n(C)c9)n(C)c8)n(C)c7)n(C)c6)n5)n4)n(C)c3)cc2)C(=O)/C1=C/c1ccc(-c2cc(C)c(C)cc2[N+](=O)[O-])o1
Activity (A549 [4]): Active

inhibition [3]: Dose-dependent effect
Structure (SMILES): CCCCCCCCCCCCCCOc1cc(OCCCCCC(=O)NCCC(=O)Nc2cc(C(=O)Nc3cn(C)c(C(=O)Nc4cn(C)c(C(=O)Nc5cc(C(=O)NCCCC(=O)Nc6cc(C(=O)Nc7cc(C(=O)Nc8cc(C(=O)Nc9cc(C(=O)O)n(C)c9)n(C)c8)n(C)c7)n(C)c6)n(C)c5)n4)n3)n(C)c2)cc(O)c1C(=O)O

IC50 (A549 [40]): 10 µM | IC50 (NCI-H157): 6 µM | IC50 (NCI-H460): 6.3 µM
Structure (SMILES): CC1=NN(c2ccc(C(=O)O)cc2)C(=O)/C1=C/c1ccc(-c2cc(C)c(C)cc2[N+](=O)[O-])o1
Activity (A549 [4]): inactive
